Results taken from paper PMC11682233 (Scientific Reports, 2024).

Legend:
NPC cells = test: Preliminary NPC cytotoxicity screening; format: cell-based; conditions: MTT, 48 h
Method in brief: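 3,000 NPC cells per well, plated 24 h, then given fresh medium with test compound at 0.1, 1, 10 or 100 µM for 48 h; cisplatin served as positive control. MTT at 0.5 mg/mL final in RPMI for 3 h at 37 °C. Formazan dissolved in DMSO, absorbance read at 540 nm. Run in triplicate; t-test, p < 0.05 significant.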

SUNE5-8F = test: Clonogenic; format: cell-based
SUNE6-10B = test: Clonogenic; format: cell-based
phosphorylated LRP6 [1] = test: Western immunoblotting of Wnt signaling proteins in SUNE5-8F cells; format: cell-based; conditions: IC25 and IC50 doses, 48 h
Method in brief: (§1)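 Lysates spun at 12,000 × g, 10 min, 4 °C; Bradford assay. 10% SDS-PAGE, nitrocellulose transfer, 5% BSA block 1 h, primary antibody overnight at 4 °C, HRP secondary 1 h at room temperature, ECL detection. Band densities normalised to β-actin, expressed relative to untreated control.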

[2] = test system: non-phosphorylated β-catenin; test: as above; format: cell-based; conditions: IC25 and IC50 doses, 48 h
Method in brief: as §1

[3] = target: T1, FZD10 recombinant proteoliposome (Homo sapiens, UniProt Q9ULW2); test: STD-NMR; format: binding; conditions: 230 nM protein, 0.3–1.5 µM ligand, D2O, 298 K
T1 sequence (Q9ULW2 21-581): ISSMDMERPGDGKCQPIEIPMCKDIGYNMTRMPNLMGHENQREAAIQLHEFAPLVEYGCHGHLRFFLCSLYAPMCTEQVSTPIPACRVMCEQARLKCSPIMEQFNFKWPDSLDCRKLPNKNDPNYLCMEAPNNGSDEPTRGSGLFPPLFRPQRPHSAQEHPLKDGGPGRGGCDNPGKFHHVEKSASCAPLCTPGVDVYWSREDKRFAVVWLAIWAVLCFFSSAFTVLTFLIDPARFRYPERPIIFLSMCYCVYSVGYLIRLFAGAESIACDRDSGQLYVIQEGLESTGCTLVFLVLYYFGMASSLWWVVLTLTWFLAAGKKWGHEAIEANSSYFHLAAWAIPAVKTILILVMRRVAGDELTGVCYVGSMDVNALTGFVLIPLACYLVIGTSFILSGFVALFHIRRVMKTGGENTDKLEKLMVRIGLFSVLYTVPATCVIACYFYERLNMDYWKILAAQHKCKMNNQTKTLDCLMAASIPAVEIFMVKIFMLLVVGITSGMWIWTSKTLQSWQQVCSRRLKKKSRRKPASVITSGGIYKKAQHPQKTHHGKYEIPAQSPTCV
Method in brief: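 STD-NMR at 600 MHz on a cryoprobe-equipped spectrometer, with the residual D2O peak (δH 4.70) as chemical shift reference. 1H spectral width 9600 Hz, 30° pulse angle, 2.5 s recycle delay, 8 scans.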

[4] = test system: non-phosphorylated β-catenin; test: Western immunoblotting of Wnt signaling proteins in SUNE6-10B cells; format: cell-based; conditions: IC50 dose, 48 h
Method in brief: as §1

phosphorylated LRP6 [5] = test: as above; format: cell-based; conditions: IC50 dose, 48 h
Method in brief: as §1

[6] = IC25 dose (rilpivirine 2 µM, doxazosin 7 µM, nicergoline 20 µM)
[7] = IC50 dose (rilpivirine 4 µM, doxazosin 14 µM, nicergoline 40 µM)
[8] = IC25 dose (doxazosin 7 µM, nicergoline 20 µM)

| STD signals (binding to FZD10) [3] | SMILES | 50% inhibition cutoff at 100 µM (NPC cells) | colony formation (SUNE5-8F; [6]) | colony formation (SUNE5-8F; [7]) | colony formation (SUNE6-10B; [8]) | colony formation (SUNE6-10B; [7]) | expression of phosphorylated LRP6 (phosphorylated LRP6 [1]) | expression of active β-catenin (non-phosphorylated β-catenin) [2] | expression level of active β-catenin [4] | colony formation (SUNE5-8F; 8 µM) | expression of phosphorylated LRP6 (phosphorylated LRP6 [5]) |
| --- | --- | --- | --- | --- | --- | --- | --- | --- | --- | --- | --- |
| STD signals for H5 and H6 | COc1cc2nc(N3CCN(C(=O)C4COc5ccccc5O4)CC3)nc(N)c2cc1OC (centres unmarked) [Doxazosin] | met the 50% inhibition cutoff at 100 µM | suppressed the colony formation | suppressed the colony formation | suppressed the colony formation | suppressed the colony formation | decreased | decreased |  |  |  |
| STD signals corresponding to H2 and H3 | CO[C@]12C[C@@H](COC(=O)c3cncc(Br)c3)CN(C)[C@@H]1Cc1cn(C)c3cccc2c13 [Nicergoline] | met the 50% inhibition cutoff at 100 µM | suppressed the colony formation | suppressed the colony formation | suppressed the colony formation | suppressed the colony formation | decreased | decreased | decreased |  |  |
| STD signals from H2, H3,4, and H5,6 | COc1cc2nc(N3CCN(C(=O)c4ccco4)CC3)nc(N)c2cc1OC [Prazosin] | met the 50% inhibition cutoff at 100 µM |  |  |  |  | decreased | decreased | decreased | inhibited colony formation |  |
| STD signals from H2 | Cc1cc(/C=C/C#N)cc(C)c1Nc1ccnc(Nc2ccc(C#N)cc2)n1 [Rilpivirine] | met the 50% inhibition cutoff at 100 µM | no impact | reduced the colony formation ability |  | reduced the colony formation ability | decreased | decreased | decreased |  | reduced |
